# Active and inactive are the calls of the source.
# Assays:
# Mus musculus [1] = assay: Antidepressant activity in CF1 mouse assessed as decrease in duration of immobility at 10 mg/kg during final 4 mins of the 6 mins session by forced swimming test; type: functional, organism-based; set-up: dose 10 mg/kg
# Procedure, shortened: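 Male adult CF1 mice given i.p. doses in saline (pH 7.0), N = 10. Each mouse swam 6 min in a 30 cm-diameter cylinder holding 20 cm of water at 25 ± 1 °C. Immobility was timed over the last 4 min. Values are mean ± SEM, analysed by ANOVA against saline.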
# Mus musculus [2] = assay: […] of CF1 mouse assessed as reduction in step down latency at 10 mg/kg by passive avoidance test; type: functional
# Mus musculus [3] = assay: Effect on long term memory of CF1 mouse assessed as reduction in latency during aquisition at 7.5 mg/kg by passive avoidance test; type: functional
# Procedure, shortened: (§1)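 Step-down inhibitory avoidance in male CF1 mice with i.p. dosing 30 min before training. Stepping down during training gave a 0.3 mA scrambled foot shock for 15 s. The latency to step down during training was recorded, with no exclusion criterion applied. N = 20 per group; values are median (interquartile range).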
# Mus musculus [4] = assay: Effect on long term memory of CF1 mouse assessed as reduction in latency during aquisition at 100 mg/kg by passive avoidance test; type: functional; procedure, shortened: as §1
# Mus musculus [5] = assay: Effect on long term memory of CF1 mouse assessed as reduction in step down latency at 7.5 mg/kg by passive avoidance test; type: functional
# Procedure, shortened: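 Step-down inhibitory avoidance in male CF1 mice dosed i.p. immediately after training, during which a 0.3 mA foot shock for 15 s followed stepping down. Test step-down latency was recorded 24 h later without shock, with a 300 s cutoff. N = 20 per group; values are median (interquartile range).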
# Mus musculus [6] = assay: Anxiolytic activity against CF1 mouse assessed as increase in number of rearings at 7.5 mg/kg after 30 mins by hole-board assay; type: functional, organism-based; set-up: dose 7.5 mg/kg
# Procedure, shortened: (§2)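 Hole-board set 15 cm high and divided into 16 squares, with photocells counting head-dips. Male CF1 mice were dosed i.p. and placed centrally 30 min later under dim light. Over 5 min, head-dips, rearings and squares crossed were counted. Values are mean ± SEM (N = 15), analysed by one-way ANOVA then SNK.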
# Mus musculus [7] = assay: Anxiolytic activity against CF1 mouse assessed as increase in number of head dips at 7.5 mg/kg after 30 mins by hole-board assay; type: functional, organism-based; set-up: dose 7.5 mg/kg; procedure, shortened: as §2
# Mus musculus [8] = assay: Anxiolytic activity against CF1 mouse assessed as increase in number of head dips at 15 mg/kg after 30 mins by hole-board assay; type: functional, organism-based; set-up: dose 15 mg/kg; procedure, shortened: as §2
# Mus musculus [9] = assay: Anxiolytic activity against CF1 mouse assessed as increase in number of crossings at 15 mg/kg after 30 mins by hole-board assay; type: functional, organism-based; set-up: dose 15 mg/kg; procedure, shortened: as §2
# Mus musculus [10] = assay: […] of CF1 mouse assessed as reduction in step down latency at 3 mg/kg by passive avoidance test; type: functional
# Mus musculus [11] = assay: Anxiolytic activity against CF1 mouse assessed as increase in number of head dips at 7.5 mg/kg after 30 mins in presence of ritanserin by hole-board assay; type: functional, organism-based; set-up: dose 7.5 mg/kg
# Procedure, shortened: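 Male CF1 mice received ritanserin 2 mg/kg i.p. in 10% DMSO 30 min before the test drug at 7.5 mg/kg i.p. The 5 min hole-board session began 30 min later, counting head-dips, crossings and rearings. Values are mean ± SEM (N = 8-14), analysed by ANOVA/SNK.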
# Mus musculus [12] = assay: Anxiolytic activity against CF1 mouse assessed as increase in latency to enter in the dark compartment 7.5 mg/kg in presence of ritanserin for 5 mins; type: functional, organism-based; set-up: dose 7.5 mg/kg
# Procedure, shortened: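 Male CF1 mice received ritanserin 2 mg/kg i.p. (in 10% DMSO) 30 min before the test drug at 7.5 mg/kg i.p. The light/dark test followed 30 min later, scoring latency to first entry and time in the light compartment. Values are mean ± SEM (N = 8-10), analysed by one-way ANOVA/SNK.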
# Mus musculus [13] = assay: Potentiation of pentobarbital-induced sleeping time in CF1 mouse at 100 mg/kg; type: functional, organism-based; set-up: dose 100 mg/kg
# Procedure, shortened: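 Male CF1 mice (N = 9-12) were dosed i.p. and given sodium pentobarbital 40 mg/kg i.p. 30 min later. Sleeping time was recorded as the interval from loss to recovery of the righting reflex. Values are mean ± SEM, analysed by ANOVA against controls.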
smiles,measurement,setting,value
COC(=O)C1=CO[C@@H](O[C@H]2O[C@H](CO)[C@@H](O)[C@H](O)[C@H]2O)[C@@H]2C([C@@H]3NCCc4c3[nH]c3ccccc43)=CC[C@H]12 [PSYCHOLLATINE],Activity,Mus musculus [1],inactive
same,Activity,Mus musculus [2],11.55 s
same,Activity,Mus musculus [3],13.4 s
same,Activity,Mus musculus [4],5 s
same,Activity,Mus musculus [5],13.1 s
same,Activity,Mus musculus [6],Active
same,Activity,Mus musculus [7],Active
same,Activity,Mus musculus [8],Active
same,Activity,Mus musculus [9],Active
same,Activity,Mus musculus [10],11.8 s
same,Activity,Mus musculus [11],inactive
same,Activity,Mus musculus [12],inactive
same,Activity,Mus musculus [13],Active
